In the library only some 12% were active in any assay of this set; here they are far more common.
Autophagy mod – modulators of autophagy | MEF GFP-LC3 puncta imaging; test concentration mostly 10 µM | calls only at 10 µM (by protocol) | 0.98% of 190,000 active | AID 463193;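 active = percentage of spot-positive cells more than 3 SD above its plate mean, without a fluorescence outlier flag or 80% toxicity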
bCat nuc transl – beta-catenin nuclear translocation modulation | HeLa beta-catenin nuclear translocation, immunofluorescence imaging | nuclear translocation activity, % at 5 µM | 0.3% of 190,000 active | AID 1665;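 active = nuclear translocation activity above 50% at 5 µM, with a well cell count of 50 or more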;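 note: per-cell ratio of nuclear to cytoplasmic median beta-catenin stain intensity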
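Read-out: Nuclear/cytoplasmic beta-catenin signal ratio, % activation | Assay system: Human HeLa cell line | Times: 24 h compound exposure at 37°C, 5% CO2 | Signal: Fluorescence imaging of beta-catenin antibody stain plus DAPI | Dosing: 5 µM primary, 0.02–20 µM confirmation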
CHOP inhibitor – CHOP inhibition in unfolded protein response. CHO-K1 CHOP-promoter luciferase, tunicamycin-induced, 15-18 h. inhibition, % at 10 µM. 3.8% of 220,000 active;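 active = compounds that reduced the stress-induced luciferase reporter signal by more than about 70% of percent inhibition, limit read from the data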
Dynein cargo inh – dynein cargo transport inhibition | 3617.4 mouse cells, GR-EGFP nuclear translocation imaging; test concentration mostly 20 µM; stimulated with dexamethasone, 1 µM; active compounds read low | z-score, hits read low | 0.47% of 220,000 active | AID 1381;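 active = plate z-score of nuclear minus cytoplasmic receptor signal below a set negative limit, without overly bright fluorescence or cell loss, cut at about -3.5 in these data, passing the limit was not always enough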;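 note: z-score of nuclear minus cytoplasmic ring GR-EGFP intensity difference per well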
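Buffer or medium: tet-free, stripped-serum medium; reagent: dexamethasone at 1.0 µM final, 30 min; incubation: 48 h induction, 1 h compound, 30 min dex at 37 °C; measured by: formaldehyde fixation, Hoechst nuclear stain, 10x automated fluorescence imaging; read-out: nuclear-to-cytoplasmic GR-EGFP distribution per well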
L major viab – Leishmania major promastigote growth inhibition | Leishmania major promastigotes, resazurin fluorescence viability | inhibition, % at 10 µM | 9% of 200,000 active; in the data active = inhibition above about 50%;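 note: promastigotes grown with compound for 44 hours at 28 °C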
MT stabilizer – microtubule stabilizers in HeLa cells | % tubulin-high responders, % at 10 µM | 0.83% of 200,000 active | HeLa tubulin immunostaining HCS, 24 h; share of cells brighter than vehicle mean+2SD | AID 2205;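 active = plate Z-score above 3 for both tubulin-high and condensed-nucleus cell shares, with cell loss under 80%, at 10 µM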;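 note: anti alpha tubulin signal scored within the nucleus-defined area of each cell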
Hits are given with their value; 0 = inactive; - = not tested or not shown; + = active, no number.

SMILES	Autophagy mod	bCat nuc transl	CHOP inhibitor	Dynein cargo inh	L major viab	MT stabilizer
COc1c(F)c(F)c(C(=O)Nc2ccc(-c3nc4ccccc4[nH]3)cc2)c(F)c1F	0	0	83	0	0	0
Cc1ccc(O)c(CP(=O)(c2ccccc2)c2ccccc2)c1	0	-	0	0	84	0
CCOc1cc(/C=C2/SC(=O)N(CC(=O)N3CCc4ccccc4C3)C2=O)ccc1OCC(=O)O	0	-	0	0	0	0
CCOC(=O)C1CCN(CC(O)COCc2ccc3c(c2)OCO3)CC1 (stereo unspecified)	0	0	0	0	86	0
C/C(CCN1CCCCc2nc(C)c(C)cc21)=N\OC[C@@H](O)[C@H]1O[C@@H]2OC(C)(C)O[C@@H]2[C@H]1O	0	-	0	0	0	0
CCC(=O)c1ccc(OCC(O)CNCc2ccc(F)cc2)cc1 (stereo unspecified)	0	0	0	0	80	0
CC(=O)N1CCc2cc(S(=O)(=O)NCCCN3CCN(Cc4ccccc4)CC3)ccc21	0	-	0	0	0	0
CC(=O)NC(C)C(=O)OCc1ccc(Cl)cc1Cl (stereo unspecified)	0	0	0	0	0	0
COc1ccc(/C=N/OCC(=O)N(Cc2ccc(OC)cc2)c2ccccc2C(=O)O)cc1	0	0	0	0	0	0
COc1ccc(-c2nnc3n2-c2ccccc2SC3)cc1OC	0	0	0	0	0	0
CSc1cccc(NC(=O)CSc2nc3ccccc3o2)c1	0	-	0	0	0	0
Cc1nc2ccccc2nc1N1CCC(C)CC1	0	0	0	0	0	0
Cc1ccc(C)c(N2CCN(c3ccc(N4C(=O)COCC4=O)cc3[N+](=O)[O-])CC2)c1	0	0	0	0	0	0
COC(=O)c1ccc(C(=O)NCCCCO)cc1	0	0	0	0	0	0
CCOC(=O)C1(Cc2ccccc2)CCN(C2Cc3ccccc3C2)CC1	0	0	0	0	83	0
CC(C)c1nc2ccc(NC(=O)C34CC5CC(CC(C5)C3)C4)cc2[nH]1	0	0	0	0	0	0
c1ccc(-c2ccc(-n3ccnc3)cc2)cc1	0	0	0	0	0	0
NCCc1c(-c2ccccc2)n(-c2ccccc2)c2ccccc12	0	0	0	0	101	0
CN(C)CC(O)COC(c1ccc(Cl)cc1)c1ccc(Cl)cc1 (stereo unspecified)	0	0	0	0	99	0
CC(C)(C)NCC(O)COCc1ccc(Cl)cc1 (stereo unspecified)	0	0	0	0	0	0
CCN(CC)C(=S)SC1=CCS(=O)(=O)C1	0	0	0	0	0	0
CCOc1ccc(OCc2cccc(C(=O)O)c2)cc1	-	0	109	-	-	-
CCOC(=O)c1cnc2c(OC)cccc2c1NCc1cccnc1	0	0	0	0	0	0
CCO[C@@H]1OC(C(=O)NCc2nc3ccccc3[nH]2)=C[C@H](C2CC2)[C@H]1CCCO	0	0	0	0	0	28
O=C(c1c[nH]c2ccccc2c1=O)N1CCCCCC1	0	0	0	0	0	0
SMILES	Autophagy mod	bCat nuc transl	CHOP inhibitor	Dynein cargo inh	L major viab	MT stabilizer
O=C(Nc1nccs1)C1Cc2ccccc2CN1S(=O)(=O)c1ccc(F)cc1 (stereo unspecified)	0	0	0	0	66	0
CSc1nc(C)c2c(n1)N(c1cccc(C)c1)CC2	0	0	88	0	0	0
COc1ccc(-c2cnc(N)nc2-c2ccc(OCc3ccccc3)cc2O)cc1	-	0	0	0	-	-
COc1ccc(C(=O)c2ccc(N(C)C)cc2)c(OC)c1	0	96	-	0	0	0
O=[N+]([O-])c1cccc(-n2cccc2/C=N/Nc2nc(N3CCCCC3)nc(N3CCCCC3)n2)c1	0	0	0	0	0	0
Cc1ccccc1N=Nc1ccc(O)c2ncccc12	0	0	106	0	100	0
O=C(Cc1ccccc1)N1CCCC(c2nc(-c3ccc(S(=O)(=O)N4CCCC4)cc3)no2)C1 (stereo unspecified)	0	-	0	0	98.8	0
CCCN(CCC)C1Sc2ccc(C(=O)OC)cc2NC1=O (stereo unspecified)	0	-	82	0	0	0
O=C(COC(=O)c1cc(=O)[nH]c2ccccc12)c1cccs1	0	0	0	0	0	0
CC1(C)N=C(SCC(=O)Nc2ccc(Cl)cc2)C(c2ccc(Cl)cc2)=N1	0	0	72	0	0	0
Cc1ccc(NC(=S)Nc2ccc(OC(F)F)c(Cl)c2)cc1F	0	0	0	0	0	0
N#CC1CC(c2ccccc2)=NN1c1ccccc1[N+](=O)[O-] (stereo unspecified)	0	0	0	0	0	0
OCCNc1nc(Nc2ccc(Br)cc2)nc2ccccc12	0	0	0	0	100	0
COc1ccc(Cl)cc1NC(=O)c1ccco1	0	0	0	0	64	0
Nc1ccc(N(c2ccccc2)c2ccc(N)cc2)cc1	0	0	0	0	100	0
Cc1cc(C)cc(NC(=O)NC2CCN(CC(=O)Nc3c(C)cc(C)cc3C)CC2)c1	0	-	-	0	0	0
O=C(c1ccco1)N1CCN(C(=O)c2ccc(COc3ccc4c(c3)CCC4)o2)CC1	0	0	0	0	83	0
N=c1sccn1CC(=O)N1N=C(c2ccc(Cl)cc2)CC1c1ccco1 (stereo unspecified)	0	0	0	0	63	0
COc1ccc(C[C@H]2CN3C(=NC[C@@H]3Cc3ccccc3)N2CCNC(=O)CCC2CCCCC2)cc1	0	0	0	0	58	0
CCOC(=O)C1CCN(Cc2ccc(F)c(Br)c2)CC1	0	0	0	0	76.7	0
CCOC(=O)c1c(-c2ccc(C)o2)csc1NC(=O)CN1CCC(C(N)=O)CC1	0	0	0	0	0	0
COc1ccc(N2CCN(/C(=N\S(=O)(=O)c3ccccc3)Nc3nc(C)cc(C)n3)CC2)cc1	+	0	0	0	0	0
Cc1cc(C)n2nc(SCC(=O)N(C)c3ccccc3)nc2n1	0	0	0	0	0	0
Cc1cccc(C)c1NS(=O)(=O)c1ccc(NC(=O)c2ccc(Cl)c([N+](=O)[O-])c2)cc1	0	0	73	0	0	0
C=CCn1c(O)c(N=NC(=S)Nc2ccccc2F)c2ccccc21	0	0	0	0	96	0
SMILES	Autophagy mod	bCat nuc transl	CHOP inhibitor	Dynein cargo inh	L major viab	MT stabilizer
Cc1cc(Br)ccc1NC(=O)CN1C(=O)C2C3CC(c4ccccc4)C(C3)C2C1=O (stereo unspecified)	0	0	85	0	55	0
Cc1ccc(S(=O)(=O)NN2C(=O)c3ccccc3NC2c2ccccn2)cc1 (stereo unspecified)	0	0	0	0	0	0
CC(C)N(Cc1nc(-c2ccc(Cl)cc2)no1)C(=O)CCC1CCCC1	0	0	84	0	0	0
Cc1ccccc1S(=O)(=O)c1c(C)cc(C)n(CC(C)C)c1=O	0	-	86	0	91	0
COC(=O)c1c(NC(=O)CC2Nc3cc(C)c(C)cc3NC2=O)sc(C)c1C (stereo unspecified)	0	0	0	0	0	0
Nc1nc(-c2ccccc2)c(-c2ccccc2)s1	0	0	0	0	0	0

High-throughput results (PubChem)
